How the values were obtained:
[1] = biological target: Dihydroorotate dehydrogenase (quinone), mitochondrial (Homo sapiens, UniProt Q02127); experiment: Inhibition of human recombinant N-terminal His-tagged DHODH (31 to 395 residues) expressed in Escherichia coli using DHO as substrate measured after 20 mins by DCPI dye-based assay
HT-29 = experiment: Antiproliferative activity against human HT-29 cells after 48 hrs by MTT assay; format: functional, cell-based; settings: HT-29, 48 h
In short: (§1)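 MTT antiproliferative screen on human colorectal adenocarcinoma HT-29 and breast cancer MDA-MB-231 cells. Cell growth inhibition IC50 was read from the dose-response curve.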

MDA-MB-231 = experiment: Antiproliferative activity against human MDA-MB-231 cells after 48 hrs by MTT assay; format: functional, cell-based; settings: MDA-MB-231, 48 h; in short: as §1

Dihydroorotate dehydrogenase (quinone), mitochondrial, sequence (Q02127 whole entry, the tested form may be a part): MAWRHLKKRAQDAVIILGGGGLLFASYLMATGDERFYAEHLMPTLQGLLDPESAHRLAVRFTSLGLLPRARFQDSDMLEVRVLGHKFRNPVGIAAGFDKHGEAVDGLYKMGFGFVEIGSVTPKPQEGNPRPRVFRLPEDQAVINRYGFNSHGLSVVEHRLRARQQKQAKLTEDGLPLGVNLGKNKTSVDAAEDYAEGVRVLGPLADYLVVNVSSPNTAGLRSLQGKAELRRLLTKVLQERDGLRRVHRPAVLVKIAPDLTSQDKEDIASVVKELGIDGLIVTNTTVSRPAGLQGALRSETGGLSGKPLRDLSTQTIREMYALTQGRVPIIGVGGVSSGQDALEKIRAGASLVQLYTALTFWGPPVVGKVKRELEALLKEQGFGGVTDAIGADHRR

Structure (SMILES)	IC50 [1] [µM]	IC50 (HT-29) [µM]	IC50 (MDA-MB-231) [µM]
O=C(OCc1ccccc1)c1cc(-c2ccc(Cl)cc2)nc2cc(Cl)c(Cl)cc12	7.48	48.7	> 100
COc1ccc(-c2cc(COCc3ccccc3)c3cc(C)ccc3n2)cc1		> 100	> 100
COc1ccc(-c2cc(COCc3ccccc3)c3cc(Cl)c(Cl)cc3n2)cc1	15.5	> 100	> 100
Cc1ccc2nc(-c3ccc(F)cc3)cc(C(=O)OCc3ccccc3)c2c1	1.56	15.1	13.2
COc1ccc(-c2cc(C(=O)OCc3ccccc3)c3cc(C)ccc3n2)cc1	1.96	17.3	20.5
Clc1ccc(-c2cc(COCc3ccccc3)c3cc(Cl)c(Cl)cc3n2)cc1	1.22	16.8	> 100
Cc1ccc2nc(-c3ccc(F)cc3)cc(COCc3ccccc3)c2c1	13.4	> 100	> 100
Cc1ccc2nc(-c3ccc(Cl)cc3)cc(COCc3ccccc3)c2c1		> 100	> 100
COc1ccc(-c2cc(C(=O)OCc3ccccc3)c3cc(Cl)c(Cl)cc3n2)cc1	3.34	42.2	39.2
Cc1ccc2nc(-c3ccc(Cl)cc3)cc(C(=O)OCc3ccccc3)c2c1	7.37	> 100	> 100
Cc1c(-c2ccc(-c3ccccc3F)cc2)nc2ccc(F)cc2c1C(=O)O [BREQUINAR SODIUM]		14	12.5
CC(=O)O[C@H]1C(=O)[C@@]2(C)[C@H]([C@H](OC(=O)c3ccccc3)[C@]3(O)C[C@H](OC(=O)[C@H](O)[C@@H](NC(=O)c4ccccc4)c4ccccc4)C(C)=C1C3(C)C)[C@]1(OC(C)=O)CO[C@@H]1C[C@@H]2O [PACLITAXEL]		14.6	13.2

— ChEMBL document CHEMBL4422683, “Synthesis of 2-,4,-6-, and/or 7-substituted quinoline derivatives as human dihydroorotate dehydrogenase (hDHODH) inhibitors and anticancer agents: 3D QSAR-assisted design” (Bioorg Med Chem Lett, 2019)
